B1: tRNA (parent)
chain: GUUCCGUUGGCGUAAUGGUAACGCGUCUCCCUCCUAAGGAGAAGACUGCGGGUUCGAGUCCCGUACGGAACG

Fewer inactive variants are shown than the library holds.

Variants of B1 are the subject of the data set. Briefly: yeast fitness relative to wild type (ratio to wild type); higher = fitter; tRNA-Arg(CCU), competitive growth, 37 C, YPD. Put shortly:
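The tRNA-Arg(CCU) gene variants were made by chemical synthesis with a 3% per-site mutation rate at 69 sites and inserted at the native genomic locus of Saccharomyces cerevisiae. After pooling, the strains were competed in YPD at 37°C for 24 hours in six parallel replicates. Gene amplicons from the start population and each end population were read by 100-nucleotide paired-end sequencing, and Darwinian fitness relative to wild type was taken from genotype frequency changes. Genotypes needed ≥ 100 starting reads, and estimates < 0.5 were set to 0.5.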
As for G23A A36U A40C G52A C61G, the yeast fitness turned out to be 0.639.

For C24A A37C G38A, the yeast fitness came out at 0.61.

On to G23A C29G U64A, for which the yeast fitness is ≤ 0.5.

On to G23U A36C C46U G50C G67C, for which the yeast fitness was ≤ 0.5.

In the case of G23A A36G C55G A69U, the yeast fitness is 0.567.

Take G23C A36C A45C G58A G68C: the yeast fitness was ≤ 0.5.

In the case of C24A C49U, the yeast fitness worked out at 0.614.

Turning to C24A G51A C60U G67A, the yeast fitness is ≤ 0.5.

For C24A C33A C49U U54G, the yeast fitness is 0.58.

For the variant C24A G56C C61G, the yeast fitness is ≤ 0.5.

In the case of C24A A65U, the yeast fitness was found to be 0.549.

On to C24A A65G, for which the yeast fitness was 0.654.

On to G23A A36U G39C A70C, for which the yeast fitness is ≤ 0.5.

For the variant C24A A36G C61U, the yeast fitness was ≤ 0.5.

As for G23C G48A U64A A65U, the yeast fitness was ≤ 0.5.

As to G23A G41C C49G, the yeast fitness worked out at 0.854.

For the variant G23C C60G C61U G68A, the yeast fitness was ≤ 0.5.

Regarding C24A A45G C61U, the yeast fitness is ≤ 0.5.

With C24A G48A U53G G67C, the yeast fitness was ≤ 0.5.

Regarding C24A C33A C46U C60G, the yeast fitness is ≤ 0.5.

Turning to G23A C31U, the yeast fitness was determined as 0.731.

Turning to G23A C31G, the yeast fitness is 0.811.

Consider G23C A36U G51C, for which the yeast fitness is ≤ 0.5.

Turning to G23C A37C A45G C49G, the yeast fitness came out at 0.671.

Regarding G23C C34G C55G, the yeast fitness is ≤ 0.5.

Turning to G23A C30U C62A, the yeast fitness was 0.561.

For G23A C33G A69C, the yeast fitness is ≤ 0.5.

For C22U U64C C66U, the yeast fitness came out at 0.7.

For the variant C24A A43G A70C, the yeast fitness was ≤ 0.5.

Turning to G23A A36U G39C C66U, the yeast fitness was ≤ 0.5.

Regarding C24A A43U G50A G67A, the yeast fitness is ≤ 0.5.

For the variant G23C A36U G52C, the yeast fitness was ≤ 0.5.

Turning to G23A C27U A37U C60U C61A, the yeast fitness was ≤ 0.5.

As for G23C C46U A70U, the yeast fitness is 0.622.

For G23C U53A, the yeast fitness stood at 0.55.

With G23C C27A A57U A69U, the yeast fitness was ≤ 0.5.

In the case of C24A C34U C49A A65U, the yeast fitness was ≤ 0.5.

In the case of C24A U54C, the yeast fitness came to 0.634.

Consider G23A C29A G48A C55A, for which the yeast fitness is ≤ 0.5.

Take G23A A42G: the yeast fitness turned out to be 0.747.

For the variant C24A A36C G41A U53C, the yeast fitness is ≤ 0.5.

Turning to G23C G25C C55G, the yeast fitness is ≤ 0.5.

G23A C29G U32C A45U C60G C61U A69G: the yeast fitness was ≤ 0.5.

With G23C G58U, the yeast fitness was 0.565.

On to G23C G58A, for which the yeast fitness was determined as 0.6.

Turning to G23C U28G G41A A42U U59A, the yeast fitness was ≤ 0.5.

For C24A U26G C61U, the yeast fitness was ≤ 0.5.

Regarding G23A G58A, the yeast fitness was 0.715.

For G23A G58C, the yeast fitness is 0.885.

As to G23C A37G, the yeast fitness is ≤ 0.5.

Regarding G23C A37C, the yeast fitness came out at 0.656.

Regarding C24A G48C, the yeast fitness worked out at 0.621.

With G23C A37G C66A, the yeast fitness is ≤ 0.5.

On to G23A C30U G39A C60G, for which the yeast fitness is ≤ 0.5.

As for C24A C31G C62A, the yeast fitness came to 0.594.

For the variant C24A U47G G68A, the yeast fitness is ≤ 0.5.

As for C24A G25C U47A, the yeast fitness is ≤ 0.5.

Consider C24A A43U A45C, for which the yeast fitness is ≤ 0.5.

For the variant G23C A37U U47C C55U C60G C66U, the yeast fitness is ≤ 0.5.

In the case of G23A C27U A37U, the yeast fitness is 0.58.

With G23C C24G C34G U64A G67A, the yeast fitness is ≤ 0.5.

Consider C24A C66G, for which the yeast fitness stood at 0.548.

Turning to G23C G25A C61U, the yeast fitness was found to be 0.536.

For the variant C24A C27G C61U, the yeast fitness stood at 0.575.

For the variant C24A C34A A37G A57G A65G, the yeast fitness was 0.544.

On to G23A C62U A69U, for which the yeast fitness was determined as 0.642.

Turning to G23C C61U A70U, the yeast fitness came to 0.6.

For the variant G23A A42G C61U, the yeast fitness is ≤ 0.5.

With G23C C33A G50C G58C A70G, the yeast fitness was 0.548.

For the variant G23C G25A, the yeast fitness is 0.818.

Consider G23C C27G C31G, for which the yeast fitness came out at 0.608.

In the case of C24A C33A C49U A69U, the yeast fitness was ≤ 0.5.

Consider G23A C49U G63A A65C, for which the yeast fitness was ≤ 0.5.

As for G23A U53G, the yeast fitness was ≤ 0.5.

Consider C24A U28C C61A, for which the yeast fitness was ≤ 0.5.

For the variant C24A A40U A43U C61G G68U, the yeast fitness stood at 0.597.

For G23A C30U A37U G41C, the yeast fitness amounted to 0.634.

G23A C33G A70U: the yeast fitness is ≤ 0.5.

As to C24A C31G C60U, the yeast fitness is ≤ 0.5.

For G23A C24U, the yeast fitness is 0.94.

As for G23C G39A, the yeast fitness stood at 0.669.

Regarding C24A G56A, the yeast fitness was determined as 0.711.

Turning to G23C G38C A40U G58C, the yeast fitness was ≤ 0.5.

Regarding G23C A37G C55G G67A, the yeast fitness is ≤ 0.5.

G23C C24G C33G A40U A70G: the yeast fitness was ≤ 0.5.

As to G23C C24A G38A C62A A69G, the yeast fitness is ≤ 0.5.

As to G23C G25A G48C, the yeast fitness worked out at 0.594.

In the case of G23A U26G A40C C46G C60G, the yeast fitness was ≤ 0.5.

In the case of G23C U26C, the yeast fitness was 0.624.

As for G23C C24A C30G A40U U47A G51C, the yeast fitness was determined as 0.506.

Take G23C A36U C46G C60U: the yeast fitness amounted to 0.591.

Turning to C24A A45G A65U, the yeast fitness worked out at 0.552.

With C24A A36C, the yeast fitness turned out to be 0.531.

For the variant G23C C30G G63A, the yeast fitness is ≤ 0.5.

For the variant G23A G52C, the yeast fitness was found to be 0.564.

Consider G23C C66A, for which the yeast fitness was ≤ 0.5.

With G23C C66G, the yeast fitness was ≤ 0.5.

Consider G23A C30U C62A G68A, for which the yeast fitness was found to be 0.575.

As to G23A C34A A43U U47C, the yeast fitness turned out to be 0.577.

On to G23A C49U A65C, for which the yeast fitness was 0.523.

Regarding C24A C34U A40C, the yeast fitness is ≤ 0.5.

With G23U A69C, the yeast fitness worked out at 0.695.

For the variant C24A G39C G51A G63A, the yeast fitness is ≤ 0.5.

Turning to G23A G58C A70C, the yeast fitness stood at 0.582.

With G23U C49U C55A C66U, the yeast fitness is ≤ 0.5.

For the variant C24A A37G, the yeast fitness came to 0.513.

On to C24A A37U, for which the yeast fitness worked out at 0.579.

Regarding G23C C46U C62U, the yeast fitness was 0.592.

Take G23U C60U A65G: the yeast fitness was ≤ 0.5.

For the variant G23U U54G, the yeast fitness was ≤ 0.5.

For C24A C61U G67A, the yeast fitness was ≤ 0.5.

On to G23C C46U G67A, for which the yeast fitness was found to be 0.564.

Turning to G23C A65U, the yeast fitness stood at 0.585.

As to C24A G48A U53G, the yeast fitness was ≤ 0.5.

Consider G23A A43C G44A A65G, for which the yeast fitness is 0.637.

As for C24A C31U A45U A69U, the yeast fitness is ≤ 0.5.

As to G23A C61A A70U, the yeast fitness is ≤ 0.5.

Regarding C22U U53C C61G G67A A69C, the yeast fitness was ≤ 0.5.

On to G23A C29U C30A G67A, for which the yeast fitness was ≤ 0.5.

Regarding G23A A36G C61U A65U, the yeast fitness is ≤ 0.5.

For G23C A36U U53C, the yeast fitness turned out to be 0.553.

For the variant G23C C31A C49G C55A, the yeast fitness worked out at 0.534.

With G23A A36G A57C C60A, the yeast fitness is ≤ 0.5.

For the variant G23C A43U, the yeast fitness is 0.733.

For the variant C24A A42G C61U C62G, the yeast fitness was determined as 0.541.

With G23C C24A U32C A65U G68A, the yeast fitness is ≤ 0.5.

With C24A A36G A37G, the yeast fitness was ≤ 0.5.

Consider C24A U26A C31A C55A U64C, for which the yeast fitness was ≤ 0.5.

Take C22U U53A: the yeast fitness stood at 0.673.

Take C22U U53G: the yeast fitness was ≤ 0.5.

For G23C C61U C66G A70U, the yeast fitness is 0.562.

C24A A43G G63U U64A: the yeast fitness was ≤ 0.5.

G23A C55A: the yeast fitness was ≤ 0.5.

As for C22U U54C, the yeast fitness was determined as 0.724.

As for G23C A40C, the yeast fitness came out at 0.666.

As to C24A C30U A45G U54C A57U C62U, the yeast fitness is 0.548.

As to C24A A42G C49U U59G C62A A69G, the yeast fitness is ≤ 0.5.

In the case of C24A C55A C62U A65C, the yeast fitness worked out at 0.529.

Consider C24A C33A C34A C62A, for which the yeast fitness was ≤ 0.5.

Regarding C24A G41A G44A U53A C66U, the yeast fitness was ≤ 0.5.

As for G23C U47G, the yeast fitness was found to be 0.626.

On to C24A C30U A65G C66U, for which the yeast fitness was ≤ 0.5.

In the case of G23C G56C, the yeast fitness is ≤ 0.5.

As for G23C G56A, the yeast fitness amounted to 0.566.

For the variant C24A G68U, the yeast fitness amounted to 0.654.

As for C24A C29U G67U, the yeast fitness came out at 0.591.

Consider C22U U64A, for which the yeast fitness stood at 0.837.

As for G23A C29A C31U A42G A43C U54G, the yeast fitness is ≤ 0.5.

Turning to C24A C55A A65G, the yeast fitness is ≤ 0.5.

As for C24A G44C C49A C60U A69C, the yeast fitness is 0.599.

G23C C30G A37U C62U A65U: the yeast fitness was ≤ 0.5.

As to G23C C49G, the yeast fitness was determined as 0.563.

Turning to G23C A37C A42G C46G C66U, the yeast fitness was ≤ 0.5.

On to C24A G25A U35A, for which the yeast fitness is ≤ 0.5.

As to G23A A43U C49U C62U, the yeast fitness was ≤ 0.5.

As to G23C C27G C55G G56A G58A C66G A70U, the yeast fitness is ≤ 0.5.

For the variant G23A A37U C49G C55G, the yeast fitness turned out to be 0.556.

For C24A A45G C61G C62U, the yeast fitness amounted to 0.543.

With G23A U47A, the yeast fitness is 0.796.

Take G23A C27G C34A A45C U64G: the yeast fitness is ≤ 0.5.

Turning to G23C A42G G56A, the yeast fitness is ≤ 0.5.

Turning to G23A C24G A37C, the yeast fitness came to 0.506.

For G23A C24U A37C G41C U54C U64C, the yeast fitness was ≤ 0.5.

On to C24A U26C U54A C60U A69C, for which the yeast fitness stood at 0.819.

In the case of G23C G67A, the yeast fitness came to 0.56.

On to G23C G39C A70U, for which the yeast fitness was ≤ 0.5.

G23C G51A C61G A69U: the yeast fitness was ≤ 0.5.

The values above are taken from the RNAGym collection of RNA variant scans (doi:10.1126/science.aae0568).
